These results are taken from ChEMBL document CHEMBL1129519, “Optimal recognition of neutral endopeptidase and angiotensin-converting enzyme active sites by mercaptoacyldipeptides as a means to design potent dual inhibitors” (J Med Chem, 1996).

Molecules are shown by their SMILES.

The target in one assay is T1, Neprilysin (Oryctolagus cuniculus, UniProt P08049).
T1 sequence (P08049 whole entry): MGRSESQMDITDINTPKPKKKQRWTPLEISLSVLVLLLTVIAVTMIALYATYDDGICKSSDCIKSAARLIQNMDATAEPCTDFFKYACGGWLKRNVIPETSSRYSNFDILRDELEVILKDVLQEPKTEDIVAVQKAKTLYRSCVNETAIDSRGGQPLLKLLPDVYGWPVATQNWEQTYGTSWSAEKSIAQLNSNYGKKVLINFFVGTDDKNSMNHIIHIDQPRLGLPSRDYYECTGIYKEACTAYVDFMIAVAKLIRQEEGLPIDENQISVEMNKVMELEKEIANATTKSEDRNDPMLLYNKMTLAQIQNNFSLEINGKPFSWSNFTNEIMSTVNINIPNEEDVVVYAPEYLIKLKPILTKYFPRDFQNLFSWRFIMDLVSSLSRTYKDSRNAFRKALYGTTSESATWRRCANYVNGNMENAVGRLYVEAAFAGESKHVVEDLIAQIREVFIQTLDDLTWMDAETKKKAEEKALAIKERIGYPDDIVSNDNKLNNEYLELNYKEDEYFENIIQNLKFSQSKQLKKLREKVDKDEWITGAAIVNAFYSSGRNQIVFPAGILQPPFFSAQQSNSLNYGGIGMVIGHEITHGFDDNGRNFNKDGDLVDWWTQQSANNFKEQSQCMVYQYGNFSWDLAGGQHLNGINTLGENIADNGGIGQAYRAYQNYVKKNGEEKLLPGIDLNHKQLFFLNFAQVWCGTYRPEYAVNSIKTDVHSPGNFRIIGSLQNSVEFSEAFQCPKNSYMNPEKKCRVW
Description: Inhibitory activity was tested against neutral endopeptidase. Summed up:
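Rabbit kidney enzyme purified to homogeneity, 1 pmol/100 µL final, preincubated 15 min at 25 °C with or without rising inhibitor concentrations in 50 mM Tris-HCl pH 7.4. [3H]Tyr-D-Ala2-Leu-enkephalin then added to 20 nM final and run 30 min. Stopped with 0.5 M HCl, tritiated metabolites separated on polystyrene beads. IC50 as mean ± SEM of three independent determinations, each in triplicate.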

In assay [1] the target is T2, Angiotensin-converting enzyme (Rattus norvegicus, UniProt P47820).
T2 sequence (P47820 whole entry): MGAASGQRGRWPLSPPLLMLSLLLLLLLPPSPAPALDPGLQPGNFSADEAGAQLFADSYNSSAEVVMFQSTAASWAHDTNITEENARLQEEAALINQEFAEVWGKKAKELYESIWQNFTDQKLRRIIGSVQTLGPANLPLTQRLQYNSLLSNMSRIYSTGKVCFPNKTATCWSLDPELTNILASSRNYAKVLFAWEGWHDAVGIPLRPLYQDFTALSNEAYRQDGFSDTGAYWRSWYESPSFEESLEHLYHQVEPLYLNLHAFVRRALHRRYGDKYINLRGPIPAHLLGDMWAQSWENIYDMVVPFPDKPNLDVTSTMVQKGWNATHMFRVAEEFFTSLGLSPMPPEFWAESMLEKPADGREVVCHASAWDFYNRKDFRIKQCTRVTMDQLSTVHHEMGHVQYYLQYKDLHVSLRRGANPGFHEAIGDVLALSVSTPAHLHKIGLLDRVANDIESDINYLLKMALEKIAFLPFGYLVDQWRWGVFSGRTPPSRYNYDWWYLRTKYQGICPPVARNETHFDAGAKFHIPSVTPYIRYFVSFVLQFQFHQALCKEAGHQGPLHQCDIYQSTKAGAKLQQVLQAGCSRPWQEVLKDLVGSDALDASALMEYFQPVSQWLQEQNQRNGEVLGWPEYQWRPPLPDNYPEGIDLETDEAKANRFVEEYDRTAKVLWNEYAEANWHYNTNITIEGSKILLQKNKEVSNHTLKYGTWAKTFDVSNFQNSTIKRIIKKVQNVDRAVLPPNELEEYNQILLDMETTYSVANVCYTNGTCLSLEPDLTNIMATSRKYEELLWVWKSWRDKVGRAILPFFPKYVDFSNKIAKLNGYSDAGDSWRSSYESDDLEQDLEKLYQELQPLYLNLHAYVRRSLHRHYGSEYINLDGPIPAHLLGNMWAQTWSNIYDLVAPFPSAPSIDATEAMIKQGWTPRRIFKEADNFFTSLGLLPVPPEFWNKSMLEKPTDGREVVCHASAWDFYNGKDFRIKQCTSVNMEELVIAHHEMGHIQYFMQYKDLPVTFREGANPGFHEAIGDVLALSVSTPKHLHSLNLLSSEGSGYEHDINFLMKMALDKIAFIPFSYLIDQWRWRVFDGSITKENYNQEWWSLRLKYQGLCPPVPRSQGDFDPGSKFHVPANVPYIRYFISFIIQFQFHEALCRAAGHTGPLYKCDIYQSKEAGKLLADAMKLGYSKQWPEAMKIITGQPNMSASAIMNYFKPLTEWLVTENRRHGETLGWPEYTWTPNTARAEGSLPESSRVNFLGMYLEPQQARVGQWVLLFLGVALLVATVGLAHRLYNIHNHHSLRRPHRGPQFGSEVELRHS
Description: Inhibitory activity against angiotensin I converting enzyme. Summed up:
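Rat testis enzyme purified to homogeneity, 0.02 pmol/100 µL final, preincubated 15 min at 37 °C with varied inhibitor levels in 50 mM Tris-HCl pH 8.0. N-Cbz-Phe-His-Leu then added to 0.05 mM final and run 15 min. Stopped with 2 M NaOH, His-Leu measured fluorimetrically (ex 365, em 495 nm) against a His-Leu calibration curve. IC50 as mean ± SEM of three independent determinations, each in triplicate.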

What is called IC50 is the concentration needed to halve the response being measured. Regarding `CC(C)[C@H](NC(=O)[C@@H](S)Cc1ccccc1)C(=O)N1CCCC1C(=O)O` (stereo partly specified), the IC50 on Neprilysin turned out to be 24 nM; in assay [1], 0.85 nM.

Consider `C[C@H](NC(=O)[C@H](Cc1ccccc1)NC(=O)[C@@H](S)Cc1ccccc1)C(=O)O`, for which the IC50 on Neprilysin was determined as 2.3 nM; in assay [1], 7.1 nM.

Turning to `CCCC[C@H](NC(=O)[C@@H](S)Cc1ccccc1)C(=O)N[C@@H](Cc1ccc(O)cc1)C(=O)O`, the IC50 on Neprilysin was 2.8 nM; in assay [1] it was 4 nM.
